One compound from ChEMBL document CHEMBL4480411, “Discovery of Second Generation RORγ Inhibitors Composed of an Azole Scaffold” (J Med Chem, 2019) can be followed below.

Molecules are shown by their SMILES. Active and inactive are the calls of the source. The calls are words filed in the database; no cut-off is given here. Bounds are passed on as bounds.

Data set [1] can be described thus: Oral bioavailability in CD(SD) rat at 3 mg/kg. As to conditions: in vivo. It counts as ADME, organism-based.
Data set [2] has as its target T1, Cytochrome P450 3A4 (Homo sapiens, UniProt P08684). The experiment in a line: Time-dependent inhibition of human CYP3A4 using midazolam as substrate. Type of data set: ADME.
Data set [3] deals with Cytochrome P450 2C9 (Homo sapiens, UniProt P11712). The data set is described as follows: Time-dependent inhibition of human CYP2C9. It counts as ADME.
In data set [4] the target is T2, Nuclear receptor ROR-alpha (Homo sapiens, UniProt P35398).
T2 sequence (P35398 whole entry): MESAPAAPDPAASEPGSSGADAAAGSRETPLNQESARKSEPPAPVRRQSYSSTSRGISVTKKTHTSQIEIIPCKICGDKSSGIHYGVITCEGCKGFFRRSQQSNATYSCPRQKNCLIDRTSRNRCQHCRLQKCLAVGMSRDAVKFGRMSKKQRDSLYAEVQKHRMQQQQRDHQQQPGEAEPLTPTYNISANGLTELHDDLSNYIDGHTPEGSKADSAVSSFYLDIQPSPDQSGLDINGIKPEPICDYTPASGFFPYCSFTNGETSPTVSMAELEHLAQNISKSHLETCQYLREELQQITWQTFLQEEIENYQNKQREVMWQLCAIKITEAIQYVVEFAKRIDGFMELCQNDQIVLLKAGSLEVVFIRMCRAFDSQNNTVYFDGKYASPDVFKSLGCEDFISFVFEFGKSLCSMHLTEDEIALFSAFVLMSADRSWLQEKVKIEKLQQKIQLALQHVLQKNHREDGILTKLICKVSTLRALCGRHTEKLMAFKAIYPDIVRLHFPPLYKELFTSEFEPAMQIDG
The experiment in a line: Inhibition of GAL4-fused human RORalpha transcriptional activity expressed in CHOK1 cells after 2 days by luciferase reporter gene assay. Type of data set: cell-based. (In a reporter assay the amount or activity of a reporter protein is the signal.)

For data set [5], the target named is T3, Cytochrome P450 1A2 (Homo sapiens, UniProt P05177).
T3 sequence (P05177 whole entry): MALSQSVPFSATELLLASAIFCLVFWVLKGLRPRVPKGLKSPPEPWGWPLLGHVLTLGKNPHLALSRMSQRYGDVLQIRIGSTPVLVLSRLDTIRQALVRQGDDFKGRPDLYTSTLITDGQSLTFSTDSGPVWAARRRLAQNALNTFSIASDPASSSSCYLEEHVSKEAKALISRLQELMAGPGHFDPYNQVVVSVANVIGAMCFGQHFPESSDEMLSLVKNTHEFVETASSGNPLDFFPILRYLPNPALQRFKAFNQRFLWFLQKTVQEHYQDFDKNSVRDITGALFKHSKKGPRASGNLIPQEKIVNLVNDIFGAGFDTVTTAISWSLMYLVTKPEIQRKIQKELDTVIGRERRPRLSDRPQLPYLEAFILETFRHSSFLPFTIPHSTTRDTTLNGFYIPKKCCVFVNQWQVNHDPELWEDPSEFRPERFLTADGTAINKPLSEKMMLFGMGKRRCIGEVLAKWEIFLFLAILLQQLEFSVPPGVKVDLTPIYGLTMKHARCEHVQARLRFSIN
The data set is described as follows: Time-dependent inhibition of human CYP1A2. Type of data set: ADME.

Data set [6] in a line: Inhibition of GAL4-fused mouse LXR transcriptional activity expressed in CHOK1 cells after 2 days by luciferase reporter gene assay. It counts as cell-based. Conditions: CHO-K1, 48 h.
Data set [7] in a line: Volume of distribution at steady state in CD(SD) rat at 1 mg/kg, iv. Type of data set: ADME, organism-based. Conditions: in vivo, read-out: Vdss.
Data set [8] deals with T4, Peroxisome proliferator-activated receptor delta (Homo sapiens, UniProt Q03181).
T4 sequence (Q03181 whole entry): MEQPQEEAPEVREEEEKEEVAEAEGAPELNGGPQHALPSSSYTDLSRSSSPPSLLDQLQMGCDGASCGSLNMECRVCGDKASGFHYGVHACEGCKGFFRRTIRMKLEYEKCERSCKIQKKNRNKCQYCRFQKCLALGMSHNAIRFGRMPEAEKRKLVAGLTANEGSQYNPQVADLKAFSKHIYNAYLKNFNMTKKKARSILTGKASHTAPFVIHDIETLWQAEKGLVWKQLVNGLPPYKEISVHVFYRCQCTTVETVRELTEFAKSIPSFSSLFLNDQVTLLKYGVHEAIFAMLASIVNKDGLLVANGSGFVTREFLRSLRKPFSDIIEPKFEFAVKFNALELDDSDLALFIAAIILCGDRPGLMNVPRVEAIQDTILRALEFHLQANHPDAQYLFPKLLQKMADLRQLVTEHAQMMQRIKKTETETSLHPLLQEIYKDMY
The data set is described as follows: Inhibition of GAL4-fused human PPARdelta transcriptional activity expressed in CHOK1 cells after 2 days by luciferase reporter gene assay. It counts as cell-based.

The target of data set [9] is Cytochrome P450 2D6 (Homo sapiens, UniProt P10635). The data set is described as follows: Time-dependent inhibition of human CYP2D6. It counts as ADME.
In data set [10] the target is T1, Cytochrome P450 3A4. The experiment in a line: Time-dependent inhibition of human CYP3A4 using testosterone as substrate. Type of data set: ADME.
Data set [11] can be described thus: Lipophilicity, log D of the compound. Type of data set: physicochemical. Conditions: octanol/water.
A short description of data set [12]: AUC in CD(SD) rat at 3 mg/kg, po. Type of data set: ADME, organism-based. Conditions: in vivo.
Data set [13] can be described thus: Total body clearance in CD(SD) rat at 1 mg/kg, iv. Type of data set: ADME, organism-based. As to conditions: in vivo.
The target in data set [14] is T5, Nuclear receptor ROR-gamma (Homo sapiens, UniProt P51449).
T5 sequence (P51449 whole entry): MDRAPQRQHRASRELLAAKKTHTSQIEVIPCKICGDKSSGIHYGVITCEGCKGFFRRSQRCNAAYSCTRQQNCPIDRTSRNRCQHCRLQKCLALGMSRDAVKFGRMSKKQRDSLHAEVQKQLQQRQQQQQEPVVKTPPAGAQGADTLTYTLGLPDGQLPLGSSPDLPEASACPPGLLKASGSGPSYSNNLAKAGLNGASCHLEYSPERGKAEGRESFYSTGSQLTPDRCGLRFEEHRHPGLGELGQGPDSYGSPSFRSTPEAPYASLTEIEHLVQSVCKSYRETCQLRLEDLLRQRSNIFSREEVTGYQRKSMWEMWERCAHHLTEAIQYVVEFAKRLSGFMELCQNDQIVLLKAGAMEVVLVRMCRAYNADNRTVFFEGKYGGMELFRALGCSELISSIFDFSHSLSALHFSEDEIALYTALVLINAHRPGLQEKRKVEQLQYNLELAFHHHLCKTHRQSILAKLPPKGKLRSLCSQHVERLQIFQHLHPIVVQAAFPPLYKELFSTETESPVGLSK
The experiment in a line: Inhibition of human GAL4-fused RORgamma LBD transcriptional activity expressed in CHOK1 cells after 2 days by luciferase reporter gene assay. It counts as cell-based.

Data set [15] relates to Mus musculus. The experiment in a line: Anti-inflammatory activity in C57BL/6 mouse model of IL23-induced dermatitis assessed as inhibition of ear swelling at 3 to 30 mg/kg, po administered once daily from day 1 to 11 and measured on days 1, 5, 8, 10, 12 post dose. Type of data set: functional, organism-based. An outline of the steps: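 IL-23 dermatitis: 250 ng recombinant mouse IL-23 in 20 μL PBS with 0.1% BSA injected intradermally into left ear of anesthetized mice on days 1, 3, 5, 8 and 10. Oral dosing at 3 and 30 mg/kg (vehicle 0.5% MC, 10 mL/kg) daily days 1–11. Left ear thickness measured by digital gauge on days 1, 5, 8, 10, 12; change from day 1 baseline.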

Data set [16] can be described thus: MRT in CD(SD) rat at 3 mg/kg, po. It counts as ADME, organism-based. Conditions: in vivo.

T1 sequence (P08684 whole entry): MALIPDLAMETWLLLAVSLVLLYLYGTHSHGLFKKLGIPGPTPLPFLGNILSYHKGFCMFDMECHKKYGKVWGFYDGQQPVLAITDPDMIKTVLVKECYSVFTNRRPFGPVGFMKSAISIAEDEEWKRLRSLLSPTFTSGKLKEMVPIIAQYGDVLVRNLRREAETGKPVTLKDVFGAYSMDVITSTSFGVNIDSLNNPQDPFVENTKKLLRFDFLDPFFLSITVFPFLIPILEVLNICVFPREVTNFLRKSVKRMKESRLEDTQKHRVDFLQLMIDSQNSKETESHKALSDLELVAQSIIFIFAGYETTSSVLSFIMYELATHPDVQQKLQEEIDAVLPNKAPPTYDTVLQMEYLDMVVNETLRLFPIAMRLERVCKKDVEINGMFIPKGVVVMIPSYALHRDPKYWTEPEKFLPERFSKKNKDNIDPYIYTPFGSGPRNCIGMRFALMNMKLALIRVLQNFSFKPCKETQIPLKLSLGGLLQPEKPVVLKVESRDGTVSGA
Chain of Cytochrome P450 2C9 (P11712 whole entry): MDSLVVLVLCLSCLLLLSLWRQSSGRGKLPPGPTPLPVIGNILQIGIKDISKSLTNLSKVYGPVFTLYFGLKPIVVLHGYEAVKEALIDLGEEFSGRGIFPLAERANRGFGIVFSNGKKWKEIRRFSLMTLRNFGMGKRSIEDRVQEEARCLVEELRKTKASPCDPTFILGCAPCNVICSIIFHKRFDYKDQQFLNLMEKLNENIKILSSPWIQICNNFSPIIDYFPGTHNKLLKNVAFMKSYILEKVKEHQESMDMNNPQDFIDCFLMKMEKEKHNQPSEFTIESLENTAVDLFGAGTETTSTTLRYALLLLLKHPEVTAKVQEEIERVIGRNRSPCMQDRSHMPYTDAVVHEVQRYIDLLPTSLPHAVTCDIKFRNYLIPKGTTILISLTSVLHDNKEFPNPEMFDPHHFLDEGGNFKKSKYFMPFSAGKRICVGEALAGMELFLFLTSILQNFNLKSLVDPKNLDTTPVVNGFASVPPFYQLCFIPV
Chain of Cytochrome P450 2D6 (P10635 whole entry): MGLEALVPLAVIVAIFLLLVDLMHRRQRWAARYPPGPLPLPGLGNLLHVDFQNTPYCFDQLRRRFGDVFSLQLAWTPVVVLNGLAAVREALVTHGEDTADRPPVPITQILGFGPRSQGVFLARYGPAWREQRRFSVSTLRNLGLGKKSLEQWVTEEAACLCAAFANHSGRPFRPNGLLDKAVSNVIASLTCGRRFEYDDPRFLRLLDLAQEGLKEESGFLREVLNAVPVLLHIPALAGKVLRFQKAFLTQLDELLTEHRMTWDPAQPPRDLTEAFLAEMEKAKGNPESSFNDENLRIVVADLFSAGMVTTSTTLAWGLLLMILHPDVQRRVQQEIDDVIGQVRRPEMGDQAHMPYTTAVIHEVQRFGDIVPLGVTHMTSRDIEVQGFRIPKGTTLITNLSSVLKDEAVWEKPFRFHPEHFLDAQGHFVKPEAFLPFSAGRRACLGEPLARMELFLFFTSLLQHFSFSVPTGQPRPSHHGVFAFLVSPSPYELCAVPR

One may read the bioavailability as dose-corrected exposure relative to a reference, in per cent. Read a low bioavailability as little systemic uptake. In general, IC50 refers to the concentration that inhibits the measured activity by half. A word on the EC50: it is the concentration at which the effect is half-maximal. One may read the logD as lipophilicity at a set pH, counting ionised and neutral species. The low end stands for a more hydrophilic compound, the high end for a more lipophilic compound. As a reminder, the AUC is concentration integrated over time. One may read the clearance as the volume of plasma or blood freed of the substance per unit of time. The low end stands for a low capacity for elimination, the high end for a high capacity for elimination. One may read the MRT as the average time that molecules of a dose stay in the body. `CC(C)(C)Cc1cc(-c2onc([C@@H](CCC(=O)[O-])CC(=O)Nc3ccc(Cl)cc3Cl)c2C2CC2)no1.[Na+]`: the bioavailability in data set [1] is 72%. The IC50 in data set [2], in data set [3], in data set [5], in data set [9] and in data set [10] was more than 50 µM each time. For the same compound, the EC50 was more than 20 µM in data set [4], more than 20 µM in data set [6], more than 20 µM in data set [8] and 0.009 µM in [14]. Moreover, in data set [7], the Vd came to 0.76 L/kg. In [11], the logD stood at 4.2. The compound further displayed an AUC in data set [12] of 15 µM·h. The compound also showed a clearance in [13] of 4.17 mL/min/kg. Besides, in data set [15], the result was Active. Besides, the MRT in [16] was 4.9 h.
